Experimental data of several laboratories.
Compare with care: the assays were run in different laboratories.
Target: Macrophage-stimulating protein receptor (MST1R, Homo sapiens, UniProt Q04912)

COc1cc(Nc2ncc(F)c(Nc3ccc4c(n3)NC(=O)C(C)(C)O4)n2)cc(OC)c1OC  inhibition (binding, competition with immobilised ligand; 10 µM): 100%
Cn1cc(-c2cccc(N3CCc4c(sc5c4CC(C)(C)C5)C3=O)c2CO)cc(Nc2ccncn2)c1=O  inhibition (enzyme activity, inhibitor; 1 µM): 11%
Cc1nn(C)cc1-c1nc2c(N3CCN(Cc4ccc(Cl)cc4)CC3)c(Cl)cnc2[nH]1  remaining binding (binding, competition with immobilised ligand; 1 µM): 100%
COc1ncccc1-c1cnn2ccc(N3CCN(C(=O)OC(C)C)CC3)nc12  remaining binding (binding, competition with immobilised ligand; 1 µM): 100%
Cn1cc(-c2cc(F)cc(N3CCn4c(cc5c4CCCC5)C3=O)c2CO)cc(Nc2ccc(N3CCN(C4COC4)CC3)cn2)c1=O  inhibition (enzyme activity, inhibitor; 0.1 µM): 8%
O=c1[nH]c2ccccc2n1C1CCN(Cc2ccc(-c3[nH]c4cc5ncnc5cc4nc3-c3ccccc3)cc2)CC1  remaining signal (cell-free assay; 0.5 µM): 111%
Cn1cncc1[C@@](O)(COc1ccc(C#N)cc1-c1ccc(OC(F)(F)F)cc1)c1ccc(C#N)cc1  remaining binding (cell-free assay, competition with immobilised ligand; 1 µM): 100%
C#Cc1n[nH]c2c(-c3cn([C@@H](C)c4ccccn4)c(=O)[nH]c3=O)cc(F)cc12  inhibition (enzyme activity, inhibitor; 0.1 µM): 47.6%
CC(C)(C)c1cc(C=C(C#N)C#N)cc(Br)c1O  remaining activity (enzyme activity, inhibitor; 0.5 µM): 105%
C#Cc1n[nH]c2c(-c3cn([C@@H](C)c4ccccc4)c(=O)[nH]c3=O)cc(F)cc12  inhibition (enzyme activity, inhibitor; 0.1 µM): 38.6%
N#CC1(c2ccccn2)CCN(Cc2cc(C(=O)O)c(=O)n3ccccc23)CC1  remaining binding (cell-free assay, competition with immobilised ligand; 1 µM): 100%
